ChEMBL document CHEMBL5346895, “Small molecule inhibitors of intestinal epithelial anion exchanger SLC26A3 (DRA) with a luminal, extracellular site of action” (Eur J Med Chem, 2023)

Assay: Effect on loperamide-induced constipation in CD-1 mouse assessed as stool hydration at 10 mg/kg, po via gavage administered 1 hr prior to loperamide administration measured for 3 hrs (reference value: 49 +/- 2 %)
Format: functional
Conditions: time 4 hrs
Summary of the method: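 CD1 mice (bred in house, 8–12 weeks). Test compound given by oral gavage at 10 mg/kg in saline with 5% DMSO and 10% Kolliphor-HS, or vehicle alone, 1 h before loperamide (0.3 mg/kg ip in PBS with 5% ethanol). Mice then held in metabolic cages with free food and water. Stool collected over 3 h for total weight and pellet count. Water content from wet vs dry stool weight.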

O=c1cc(COc2ccccc2Cl)nc2scc(-c3ccccc3)n12
Activity: 55%
